The values that follow come from ChEMBL document CHEMBL1926583, “Synthesis and inhibitory activity of thymidine analogues targeting Mycobacterium tuberculosis thymidine monophosphate kinase” (Bioorg Med Chem, 2011).

pKi: −log10 of the molar value. Values after ≈ are worked out from the molar mass of the structure shown. Active and inactive are the calls of the source. The rule behind the calls is not given here.

What is called pKi is −log10 of the Ki, conventionally taken in molar units. High values mean a low Ki, low ones a high Ki. A word on the MIC99: it is an inhibitory concentration at the 99% level, which refers to growth in some studies and to a panel of isolates in others. Higher therefore signals lower susceptibility. The term inhibition denotes the change of the read-out against control, counted positive when it falls.

Experiment [1] concerns the target T1, Thymidylate kinase (Mycobacterium tuberculosis, UniProt P9WKE1).
T1 sequence (P9WKE1 whole entry): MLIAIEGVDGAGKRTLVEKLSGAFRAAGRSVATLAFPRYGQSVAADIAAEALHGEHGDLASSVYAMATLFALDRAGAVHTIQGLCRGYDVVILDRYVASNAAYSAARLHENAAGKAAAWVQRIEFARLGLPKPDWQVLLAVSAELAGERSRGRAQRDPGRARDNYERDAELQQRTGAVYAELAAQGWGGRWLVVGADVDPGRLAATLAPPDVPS
The experiment in a line: Competitive inhibition of Mycobacterium tuberculosis TMPK by Lineweaver-Burk analysis. An outline of the steps: (§1)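 Coupled spectrophotometric assay at 334 nm (NADH oxidation via pyruvate kinase/lactate dehydrogenase/NDP kinase). Buffer 50 mM Tris-HCl pH 7.4, 50 mM KCl, 2 mM MgCl2, 0.2 mM NADH, 1 mM phosphoenolpyruvate. ATP 0.5 mM and dTMP 0.05 mM held fixed; analogue 0.003–1.5 mM.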

Experiment [2] can be described thus: Selectivity index, ratio of Ki for human TMPK to Ki for Mycobacterium tuberculosis TMPK.
The nature of experiment [3]: Antimycobacterial activity against Mycobacterium bovis BCG 1173P2 after 8 days by resazurin reduction assay. In kind it is functional, Mycobacterium bovis BCG str. Pasteur 1173P2. As to conditions: Mycobacterium tuberculosis variant bovis BCG, 192 h. The essentials:
(§2)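 M. bovis BCG 1173P2 grown in 7H9 Middlebrook broth with 0.2% glycerol and 0.5% Tween-80. Compounds tested as serial 2-fold dilutions, with bacteria at 10^5 per mL. Incubated at 37 °C in humidified normal air for 8 days. Resazurin 0.01% (wt/vol) then added, followed by overnight incubation at 37 °C. Growth read as the OD difference 570 minus 630 nm (blue-to-pink change).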
For orientation: The colour change of resazurin is a common sign of viable cells or microbes.

The subject of experiment [4] is Mycobacterium bovis BCG str. Pasteur 1173P2. Kind of experiment: Antimycobacterial activity against Mycobacterium bovis BCG 1173P2 at 25 ug/mL after 8 days by resazurin reduction assay. In kind it is functional. An outline of the steps: as §2
For experiment [5], the target named is T2, Thymidylate kinase (Homo sapiens) (UniProt P23919).
T2 sequence (whole entry): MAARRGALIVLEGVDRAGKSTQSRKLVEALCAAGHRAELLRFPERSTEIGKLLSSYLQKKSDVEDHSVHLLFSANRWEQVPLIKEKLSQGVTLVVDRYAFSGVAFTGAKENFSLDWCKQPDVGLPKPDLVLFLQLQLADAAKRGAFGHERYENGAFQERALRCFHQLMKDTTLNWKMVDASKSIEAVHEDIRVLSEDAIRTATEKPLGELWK
Kind of experiment: Competitive inhibition of human TMPK at 0.05 mM by Lineweaver-Burk analysis. An outline of the steps:
as §1

In experiment [6] the target is T3, Thymidylate kinase (Mycobacterium tuberculosis) (UniProt P9WKE1).
T3 sequence (whole entry): T1 sequence (P9WKE1 whole entry)
The experiment in a line: Competitive inhibition of Mycobacterium tuberculosis TMPK at 0.05 mM by Lineweaver-Burk analysis. The essentials:
as §1

The target in experiment [7] is T4, Thymidylate kinase (Homo sapiens, UniProt P23919).
T4 sequence (P23919 whole entry): T2 sequence (whole entry)
The experiment in a line: Competitive inhibition of human TMPK by Lineweaver-Burk analysis. The essentials:
as §1

In experiment [8] the target is T2, Thymidylate kinase (Homo sapiens). Kind of experiment: Competitive inhibition of human TMPK at 1 mM by Lineweaver-Burk analysis. An outline of the steps: as §1

In the case of `Cc1cn([C@H]2C[C@H](NC(=S)Nc3ccc(Cl)c(C(F)(F)F)c3)[C@@H](CO)O2)c(=O)[nH]c1=O`, the pKi on Thymidylate kinase [1] is 5.00.
Same read-out and setting: the value for `Cc1cn([C@H]2C[C@H](N=[N+]=[N-])[C@@H](CO)O2)c(=O)[nH]c1=S` was not above 4.00; that for `Cc1cn([C@H]2C[C@H](Nc3nnnn3-c3ccc(Cl)c(C(F)(F)F)c3)[C@@H](CO)O2)c(=O)[nH]c1=O` was 4.35.
In turn, `Cc1cn([C@@H]2C[C@H](O)[C@@H](CNC(=S)Nc3ccc(Cl)c(C(F)(F)F)c3)O2)c(=O)[nH]c1=S` showed a pKi at Thymidylate kinase [1] of 6.77. Further, the Ratio Ki in experiment [2] was more than 100. Further, the MIC99 in experiment [3] was found to be 25 µg/mL (≈ 50.5 µM). Moreover, the inhibition in experiment [4] was 100%. In addition, in experiment [5], the inhibition result is “inactive”.
Compound `Cc1cn([C@H]2C[C@H](O)[C@@H](CNc3nnnn3-c3ccc(Cl)c(C(F)(F)F)c3)O2)c(=O)[nH]c1=O` showed a pKi on Thymidylate kinase [1] of 4.14.
As to `Cc1cn([C@H]2C[C@H](n3cc(-c4ccccc4)nn3)[C@@H](CO)O2)c(=O)[nH]c1=O`, at Thymidylate kinase [1], the pKi was 5.38.
Same read-out and setting: next, `Cc1cn([C@H]2C[C@H](n3cc(-c4ccc(Cl)cc4)nn3)[C@@H](CO)O2)c(=O)[nH]c1=S`: 4.82.
For the compound `Cc1cn([C@@H]2C[C@H](O)[C@@H](CNC(=S)Nc3ccccc3)O2)c(=O)[nH]c1=S`, the MIC99 in experiment [3] was more than 100 µg/mL. The inhibition entry in experiment [6] was “inactive”.
On Thymidylate kinase [1], `Cc1cn([C@H]2C[C@H](O)[C@@H](CNC(=S)Nc3ccc(Cl)c(C(F)(F)F)c3)O2)c(=O)[nH]c1=O` had a pKi of 4.84.
For `Cc1cn([C@H]2C[C@H](NC(=O)Nc3ccc(Cl)c(C(F)(F)F)c3)[C@@H](CO)O2)c(=O)[nH]c1=O`, the results for the pKi at Thymidylate kinase [1] and on Thymidylate kinase [7] were 5.55 and 4.02, respectively. Besides, the Ratio Ki in experiment [2] was found to be 34.
On Thymidylate kinase [1], `Cc1cn([C@@H]2C[C@H](O)[C@@H](Cn3cc(-c4ccc(Cl)cc4)nn3)O2)c(=O)[nH]c1=O` showed a pKi of 5.05.
`Cc1cn([C@H]2C[C@H](n3nnnc3NCc3ccccc3)[C@@H](CO)O2)c(=O)[nH]c1=O` had a pKi at Thymidylate kinase [1] of 5.64. In addition, the Ratio Ki in experiment [2] is more than 100. In addition, the inhibition entry in experiment [8] was “inactive”.
The compound `Cc1cn([C@@H]2C[C@H](N=[N+]=[N-])[C@@H](CO)O2)c(=O)[nH]c1=O` gave a pKi at Thymidylate kinase [1] of 5.22.
Same read-out and setting: next, `Cc1cn([C@H]2C[C@H](O)[C@@H](Cn3cc(-c4ccc(Cl)cc4)nn3)O2)c(=O)[nH]c1=O`: 3.70; `Cc1cn([C@H]2C[C@H](n3cc(-c4ccc(Cl)cc4)nn3)[C@@H](CO)O2)c(=O)[nH]c1=O`: 5.68.
Still for that read-out and setting: the value for `Cc1cn([C@@H]2C[C@H](n3cc(-c4ccc(Cl)cc4)nn3)[C@@H](CO)O2)c(=O)[nH]c1=O` was 4.46.
`Cc1cn([C@H]2C[C@H](n3cc(Cc4ccccc4)nn3)[C@@H](CO)O2)c(=O)[nH]c1=O` gave a pKi on Thymidylate kinase [1] of 5.57. Further, in experiment [2], the Ratio Ki was more than 100. Moreover, the inhibition entry in experiment [8] is “inactive”.
